Hits are enriched below; roughly 5.1% of the tested compounds scored in any of these assays.
STAT1 act: increases IFN-gamma driven STAT1 reporter signal; NIH 3T3 STAT1-luciferase reporter, luminescence; 100% = IFN-gamma alone, no compound; activation (% of control), % at 5.5 µM; actives 2.6% (n = 200,000); AID 932;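 active means activation above the screen-wide mean activation plus 3 SD, cut at about 130% in these data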;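 further: raw ratio to IFN-gamma control signal so 100% means no change and 0% no light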
NF-kB expr up: compounds increasing NF-kB expression in human neuronal cells; NF-kB reporter expression; active compounds read high; fold change at 12.5 µM; actives 1.6% (n = 190,000); AID 1239; in the data active means fold change above about 3.3
STAT3 inh: STAT3 signaling inhibition | U3A cells, IL-6 STAT3-luciferase reporter, luminescence; host cell line lacks STAT1 | inhibition, % at 5.5 µM | actives 0.89% (n = 190,000) | AID 862;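 active means inhibition above the mean inhibition across all screened compounds plus 3 SD, cut at about 44% in these data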;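 further: 0% = DMSO only wells and 100% = 100 µM nifuroxazide control wells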
STAT1 blocker: STAT1 signaling inhibition. NIH 3T3 STAT1-luciferase reporter, IFN-gamma, luminescence. inhibition, % at 5.5 µM. actives 0.35% (n = 200,000). AID 920;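 active means inhibition above a set limit, the mean inhibition across all tested compounds plus 3 SD, cut at about 34% in these data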;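 further: 0% = IFN-gamma with DMSO and 100% = IFN-gamma with 300 µM nifuroxazide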
APP 5'UTR act: activates APP 5'UTR luciferase reporter | SH-SY5Y APP 5'UTR luciferase reporter, luminescence; zero percent = DMSO vehicle wells | activation, % at 2 µM | actives 1% (n = 190,000) | AID 1276;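 active means activation above a set limit, based on mean plus 3 SD of controls, cut at about 140% in these data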
STAT3 activator: STAT3 signaling activation | U3A cells, IL-6 STAT3-luciferase reporter, luminescence; 100% = signal with IL-6 EC80 alone | activation (% of control), % at 5.6 µM | actives 0.91% (n = 190,000) | AID 871;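 active means activation above the screen-wide mean of compound activation plus 3 SD, cut at about 130% in these data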;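 further: 0% = background luminescence of wells with medium and substrate only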
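Material: human STAT1-deficient U3A cells with stable STAT3-luciferase reporter / Probe or stimulus: IL-6 stimulus at 33 ng/mL final / Schedule: 1 h compound pre-exposure, 6 h IL-6 stimulation, 37 °C / Technique: luminescence / Read-out basis: percent of IL-6-only median luminescence / Control set: IL-6-only high control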
* hit, by the source's call; . = not tested or not shown.

SMILES	STAT1 act	NF-kB expr up	STAT3 inh	STAT1 blocker	APP 5'UTR act	STAT3 activator
COc1cc(/C=N/Nc2nc3ccccc3[nH]2)ccc1O	114	2.2	8	-16	17	96
Cc1nn(-c2cccc(Cl)c2)nc1C(=O)O	107	1.5	8	-7	-3	94
O=C(Nc1ccc2c(c1)OCO2)C1CCCN1C(=O)OCc1ccccc1 (configuration not stated)	106	1.3	0	-5	-15	106
COc1ccc2nc(NC(=O)c3cc(C)oc3C)sc2c1	139*	2.5	23	-42	145*	83
Nc1c(C(=O)Nc2ccc(Cl)cc2)oc2ccccc12	170*	5.6*	-75	-78	213*	173*
CCOC(=O)C(CC)n1nc(C)n2c(cc3sccc32)c1=O (configuration not stated)	92	.	4	6	8	96
Cc1nnc(SCc2cnc(-c3ccc(C(C)C)cc3)s2)n1C	66	5.7*	65*	37*	152*	50
CC(=O)NC1(c2ccccc2)CCN(c2cc(C)nc(-c3ccccc3)n2)CC1	100	0.91	-1	-1	25	103
Cc1ccc(-n2ncc3c(SCc4ccccn4)ncnc32)c(C)c1	137*	2.4	16	-42	2	95
COc1cc(/C=N/NC(=O)c2ccccn2)cc2c1OCO2	129*	0.93	-6	-32	37	106
COc1ccc(/C=C/c2ccncc2)cc1	144*	1.9	19	-48	49	87
CCCN(c1ccc(C(C)C)cc1)S(=O)(=O)c1c(C)noc1C	94	0.92	-5	7	13	105
Cc1oc(-c2cccc3ccccc23)nc1CN1CCC[C@H]1CO	103	0.98	-3	-6	21	104
Cc1ccc(N/N=C(\C#N)C(N)=S)cc1C	88	1.5	8	11	7	97
O=C(Cn1nnc(-c2ccccc2)n1)N/N=C/c1ccco1	101	1.1	3	-3	3	101
COc1cccc(-c2nc(N3CCN(c4ccccc4)CC3)c3ccccc3n2)c1O	94	0.94	-8	7	-4	115
Cc1ccc(-c2nc3ccsc3c(=O)o2)cc1	129*	2.9	-35	-32	5	131
CCc1ccc(N2C(=O)CC(N(CC3CCCO3)C(=O)/C=C/C(=O)O)C2=O)cc1 (configuration not stated)	101	0.91	7	-1	-3	95
COc1cccc2oc(-c3ccco3)cc(=O)c12	114	1.5	3	-15	26	95
CC(=O)Nc1cccc(NC(=O)c2oc3ccccc3c2C)c1	142*	2.3	2	-44	68	104
O=C(Nc1nccs1)c1sc2cc(Cl)ccc2c1Cl	146*	3.1	-34	-52	128	130
Cc1cc(C)c2c(N)c3cccc(C)c3nc2n1	148*	0.97	-16	-53	-27	120
Nn1cnnc1SCC(=O)Nc1ccc(C2CCCCC2)cc1	116	2.1	-1	-19	19	107
O=C(O)c1ccccc1C(=O)NNc1cccc(Cl)n1	116	1.3	4	-19	155*	100
CN(C)S(=O)(=O)c1cccc(NC(=O)c2cc3ccccc3o2)c1	105	1.2	6	-6	39	95
SMILES	STAT1 act	NF-kB expr up	STAT3 inh	STAT1 blocker	APP 5'UTR act	STAT3 activator
CC(=O)NCCc1cc2ccc(C)c(C)c2[nH]c1=O	103	1.1	-5	-2	-5	104
CCOc1cc(/C=N/O)ccc1OS(=O)(=O)c1ccc(C)cc1	95	0.96	4	5	-7	102
Clc1cnc(N/N=C/c2cccs2)c(Cl)c1	134*	2	-6	-38	70	107
CCN(CC)c1ccc(/C=N/Nc2nc3ccccc3[nH]2)cc1	172*	0.26	-26	-81	-12	125
O=C(COc1ccc(S(=O)(=O)N2CCOCC2)cc1)Nc1ccc(Cl)c(C(F)(F)F)c1	94	0.73	13	7	-14	91
CNc1cnn(-c2ccc(C)cc2)c(=O)c1Cl	129*	2.6	-7	-32	70	108
C/C(=N\NC(=O)c1nc2ccccn2c1C)c1ccco1	136*	0.97	2	-39	-3	102
O=C(COc1ccccc1C(=O)c1cnn(-c2ccccc2)c1)Nc1ccc2ccccc2c1	113	1.6	-9	-15	61	107
O=C1CC(c2ccccc2)C(C(=O)Nc2ccccc2F)N1 (configuration not stated)	102	0.97	-4	-2	14	103
COc1ccc(N2CCN(C(=O)CSc3nnc4n3C(C)(C)Cc3ccccc3-4)CC2)cc1	98	0.48	11	3	-12	95
c1ccc(-c2ccc(-c3nc(-c4ccccn4)no3)cc2)cc1	18	0.3	109*	92*	-46	10
N#Cc1c(SCc2nc3ccccc3[nH]2)nc2c(c1C(F)(F)F)CCC2	117	.	-89	-18	5	174*
CC(C)(C)NS(=O)(=O)c1cc(C(=O)Nc2sccc2C#N)ccc1Cl	82	0.92	20	21	3	82
O=S(=O)(c1ccc(Cl)cc1)n1nnc2ccccc21	96	0.98	9	4	16	96
Cc1ccc(OC(=O)COc2ccccc2)c(-n2nc3ccccc3n2)c1	114	4.8*	-5	-15	60	107
Cc1ccc(-c2ccc(C3C(C#N)=C(N)Oc4n[nH]c(C)c43)o2)cc1 (configuration not stated)	117	0.8	-41	-19	-5	136*
COC(=O)Cn1c(C)nc2c(sc3nc(C)cc(C)c32)c1=O	141*	3	8	-45	24	97
Cc1nc(-c2ccccc2)sc1-c1ccn[nH]1	122	1.2	29	-25	164*	81
CC(=O)c1cccc(NC(=S)NC(=O)c2ccccc2)c1	133*	3.8*	8	-37	71	93
CCOC(=O)C1(Cc2ccc(OC)cc2)CCN(C(=O)CCc2cccnc2)CC1	110	1.3	8	-13	7	95
O=C1C2CC=CCC2C(=O)N1c1ccc(Cc2ccncc2)cc1 (configuration not stated)	85	0.76	30	16	-8	77
O=C(Nc1cccc2nsnc12)c1ccc2c(c1)OCCO2	132*	1.9	3	-35	73	100
CCOc1cc(C2NN=C(c3ccc(C)cc3)S2)ccc1O (configuration not stated)	136*	4.8*	-4	-40	59	104
Cc1csc(=Nc2ccccc2)n1C	104	1.6	0	-4	2	102
COC(=O)c1ccc(-c2ccc(/C=N/N3C(=O)C4C5C=CC(CC5)C4C3=O)o2)cc1 (configuration not stated)	132*	1.5	-6	-37	58	108
